According to ChEMBL document CHEMBL1148705, “Sponge-derived fijianolide polyketide class: further evaluation of their structural and cytotoxicity properties” (J Med Chem, 2007):
Activity calls are given as the source filed them. The calls are words filed in the database; no cut-off is given here.

Tests used:
HCT-116 [1] = assay: Formation of circular mitotic spindles in human HCT116 up to 50 uM; assay type: functional, cell-based
Method in brief: (§1)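 Cell-based screen for disruption of interphase and mitotic microtubules, tested at concentrations up to 50 µM; scored for microtubule density, bundling, circular mitotic spindles, micronucleation and other nuclear changes.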

MC-38 [2] = assay: Cytotoxicity against mouse C38 cells at 100 ug/disk by disk diffusion method; assay type: functional
Method in brief: (§2)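 Soft agar colony formation assay with compound applied by disk diffusion; cell lines: murine L1210 leukemia and C38 colon, human HCT-116 colon, H-125 lung, CEM leukemia, normal hematopoietic CFU-GM. Differential cytotoxicity given as zone-unit differential between a solid tumor line and leukemia (ΔSL) or normal cells (ΔSN).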

[3] = Cytotoxicity against human H125 cells at 100 ug/disk by disk diffusion method; assay type: functional; method in brief: as §2
HCT-116 [4] = assay: Effect on micronucleation in human HCT116 up to 50 uM; assay type: functional, cell-based; method in brief: as §1
HCT-116 [5] = assay: Cytotoxicity against human HCT116 cells after 72 hrs by trypan blue viable cell count; conditions: HCT-116, 72 h
HCT-116 [6] = assay: Increase in microtubule density in human HCT116 up to 50 uM; assay type: functional, cell-based; method in brief: as §1
[7] = Cytotoxicity against human H116 cells at 100 ug/disk by disk diffusion method; assay type: functional; method in brief: as §2
MDA-MB-435 = assay: Cytotoxicity against human MDA-MB-435 cells after 48 hrs by SRB assay; conditions: MDA-MB-435, 48 h
L1210 [8] = assay: Cytotoxicity against mouse L1210 cells at 100 ug/disk by disk diffusion method; assay type: functional; method in brief: as §2
L1210 [9] = assay: Cytotoxicity against mouse L1210 cells at 30 ug/disk by disk diffusion method; assay type: functional; method in brief: as §2
MC-38 [10] = assay: Cytotoxicity against mouse C38 cells at 30 ug/disk by disk diffusion method; assay type: functional; method in brief: as §2
[11] = Cytotoxicity against human H116 cells at 30 ug/disk by disk diffusion method; assay type: functional; method in brief: as §2
[12] = Cytotoxicity against human H125 cells at 30 ug/disk by disk diffusion method; assay type: functional; method in brief: as §2
HCT-116 [13] = assay: Increase in microtubule density in human HCT116 cells at 20 uM; assay type: functional, cell-based
L1210 [14] = assay: Cytotoxicity against mouse L1210 cells at 9 ug/disk by disk diffusion method; assay type: functional
Method in brief: (§3)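 Disk diffusion soft agar colony formation assay using solid tumor lines (murine colon C38, human colon HCT-116, human lung H125), leukemia lines (murine L1210, human CEM) and normal CFU-GM cells. Results are inhibition zones in zone units. Differential cytotoxicity is the zone difference between solid tumor and leukemia cells (ΔSL) or normal cells (ΔSN).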

HCT-116 [15] = assay: Cytotoxicity against human HCT116 cells assessed as cell kill at 1.2 ng/mL after 168 hrs; assay type: functional
Method in brief: (§4)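 Clonogenic assay. HCT-116 cells were seeded at 200 to 20 000 per 60 mm dish in RPMI + 10% FBS, then given drug at 1 mg/mL and 10-fold dilutions. Exposure was 2 h or 24 h followed by drug-free medium, or continuous. Dishes were incubated 7 days and stained with methylene blue; colonies of ≥50 cells were counted and normalized to untreated control. Experiments were repeated to span 100–0.1% survival.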

HCT-116 [16] = assay: Cytotoxicity against human HCT116 cells assessed as cell kill at 10 ng/mL after 24 hrs; assay type: functional; method in brief: as §4
[17] = Drug level in HCT116 bearing SCID mice plasma at 25 mg/kg, iv after 2 hrs; assay type: ADME, organism-based; set-up: dose 25 mg/kg, route intravenous; conditions: mouse
Method in brief: (§5)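 SCID mice bearing subcutaneous HCT-116 tumors (~100 mg) got a single iv dose of 0.5 mg/mouse (25 mg/kg) in 0.25 mL. Vehicle: 10 mg/mL DMSO stock mixed 1:1 with cremophor/propylene glycol (60:40), then diluted 20-fold in saline. Plasma was taken from individual mice at 1, 15, 30 min and 1, 2, 6, 24 h. Drug was extracted by solid-phase extraction and measured by C18 HPLC with UV detection at 218 nm.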

[18] = Drug level in HCT116 bearing SCID mice plasma at 25 mg/kg, iv after 24 hrs; assay type: ADME, organism-based; set-up: dose 25 mg/kg, route intravenous; conditions: mouse; method in brief: as §5
HCT-116 [19] = assay: Antitumor activity against HCT116 bearig SCID mouse assessed as tumor weight at 25 mg/kg, iv after 24 hrs; assay type: functional, Homo sapiens
HCT-116 [20] = assay: Formation of thick bundles of microtubule stabilization in human HCT116 cells at 20 uM; assay type: functional, cell-based
HCT-116 [21] = assay: Antitumor activity against HCT116 bearing SCID mice at 12.5 mg/kg bolus iv after 9 days relative to control; assay type: functional, Homo sapiens
Method in brief: (§6)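 SCID mice were implanted subcutaneously with 10^6 HCT-116 cells and pooled, 5 per group. Dosing started 3 days after inoculation: daily iv tail-vein bolus for 5 days, 0.25 mL of 1 or 2 mg/mL (about 12.5 or 25 mg/kg/day) in DMSO/cremophor/propylene glycol/saline vehicle. Tumor weight and body weight were followed to day 30, and %T/C was calculated versus untreated controls.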

[22] = Cytotoxicity against human H125 cells at 9 ug/disk by disk diffusion method; assay type: functional; method in brief: as §3
HCT-116 [23] = assay: Abnormal circular mitotic spindles formation in human HCT116 cells at 2 to 20 uM; assay type: functional, cell-based
HCT-116 [24] = assay: Antitumor activity against HCT116 bearig SCID mouse assessed as tumor weight at 25 mg/kg, iv after 30 mins; assay type: functional, Homo sapiens
[25] = Cytotoxicity against human H116 cells at 9 ug/disk by disk diffusion method; assay type: functional; method in brief: as §3
[26] = Drug level in HCT116 bearing SCID mice plasma at 25 mg/kg, iv after 1 min; assay type: ADME, organism-based; set-up: dose 25 mg/kg, route intravenous; conditions: mouse; method in brief: as §5
HCT-116 [27] = assay: Formation of thick bundles of microtubule stabilization in human HCT116 cells at 2 to 20 uM; assay type: functional, cell-based
[28] = Cytotoxicity against human CFU-GM cells at 9 ug/disk by disk diffusion method; assay type: cell-based; method in brief: as §3
MC-38 [29] = assay: Cytotoxicity against mouse C38 cells at 36 ug/disk by disk diffusion method; assay type: functional; method in brief: as §3
CCRF-CEM [30] = assay: Cytotoxicity against human CEM cells at 36 ug/disk by disk diffusion method; assay type: functional; method in brief: as §3
HCT-116 [31] = assay: Antitumor activity against HCT116 bearing SCID mice at 25 mg/kg bolus iv after 11 days relative to control; assay type: functional, Homo sapiens; method in brief: as §6
HCT-116 [32] = assay: Survival of human HCT116 cells at 5 ng/mL after 168 hrs; assay type: functional; conditions: HCT-116, 168 h, read-out: Survival; method in brief: as §4
MC-38 [33] = assay: Cytotoxicity against mouse C38 cells at 40 ug/disk by disk diffusion method; assay type: functional; method in brief: as §2
[34] = Cytotoxicity against human H116 cells at 40 ug/disk by disk diffusion method; assay type: functional; method in brief: as §2
[35] = Cytotoxicity against human CFU-GM cells at 40 ug/disk by disk diffusion method; assay type: cell-based; method in brief: as §2
L1210 [36] = assay: Cytotoxicity against mouse L1210 cells at 40 ug/disk by disk diffusion method; assay type: functional; method in brief: as §2
[37] = Cytotoxicity against human H125 cells at 40 ug/disk by disk diffusion method; assay type: functional; method in brief: as §2
CCRF-CEM [38] = assay: Cytotoxicity against human CEM cells at 40 ug/disk by disk diffusion method; assay type: functional; method in brief: as §2
[39] = Cytotoxicity against human H116 cells at 60 ug/disk by disk diffusion method; assay type: functional; method in brief: as §3
MC-38 [40] = assay: Cytotoxicity against mouse C38 cells at 60 ug/disk by disk diffusion method; assay type: functional; method in brief: as §3
[41] = Cytotoxicity against human H125 cells at 60 ug/disk by disk diffusion method; assay type: functional; method in brief: as §3
L1210 [42] = assay: Cytotoxicity against mouse L1210 cells at 60 ug/disk by disk diffusion method; assay type: functional; method in brief: as §3
[43] = Cytotoxicity against human CFU-GM cells at 30 ug/disk by disk diffusion method; assay type: cell-based; method in brief: as §2

Compound	Activity (HCT-116 [1])	Activity (HCT-116 [4])	IC50 (HCT-116 [5]) [µM]	Activity (HCT-116 [6])	IC50 (MDA-MB-435) [µM]	Activity (L1210 [9]) [Zone units]	Activity (MC-38 [10]) [Zone units]	Activity [11] [Zone units]	Activity [12] [Zone units]	also measured
C=C1C[C@H](C)C[C@@H]2CC=C[C@@H](C/C=C\C(=O)O[C@H]3C[C@@H](O[C@H]3/C=C/[C@@H]3CC(C)=CC(=O)O3)[C@@H](O)[C@@H](O)C1)O2 [FIIJIANOLIDE D]	inactive	inactive	1.9	inactive	21.4	–	–	–	–	Activity (MC-38 [2]): 150 Zone units; Activity [3]: 0 Zone units; Activity [7]: 0 Zone units; Activity (L1210 [8]): 0 Zone units
C=C1C[C@H](C)C[C@@H]2CC=C[C@@H](C/C=C\C(=O)O[C@H]3C[C@@H](O[C@H]3/C=C/[C@@H]3CC(C)=CCO3)[C@@H](O)[C@@H](O)C1)O2 [FIJIANOLIDE A]	–	–	9.7	–	20.2	150	0	100	50	–
C=C1C[C@H](C)C[C@@H]2CC=C[C@@H](C/C=C\C(=O)O[C@H]([C@@H](O)/C=C/[C@@H]3CC(C)=CCO3)C[C@@H]3O[C@H]3[C@@H](O)C1)O2 [FIJIANOLIDE B]	–	–	0.003	–	0.007	–	–	–	–	Activity (HCT-116 [13]): Active; Activity (L1210 [14]): 500 Zone units; Activity (HCT-116 [15]): 90%; Activity (HCT-116 [16]): 90%; concentration at 2 h [17]: 1 µg/mL; concentration at 24 h [18]: 200 µg/mL; Activity (HCT-116 [19]): 2.8 µg/mg; Activity (HCT-116 [20]): inactive; Activity (HCT-116 [21]): 80%; Activity [22]: 250 Zone units; Activity (HCT-116 [23]): Active; Activity (HCT-116 [24]): 4.7 µg/mg; Activity [25]: 700 Zone units; concentration at 1 min [26]: 160 µg/mL; Activity (HCT-116 [27]): Active; Activity [28]: 550 Zone units; Activity (MC-38 [29]): 800 Zone units; Activity (CCRF-CEM [30]): >1000 Zone units; Activity (HCT-116 [31]): 11%; viability at 0.005 µg/mL (HCT-116 [32]): 0.01%
C=C1C[C@H](C)C[C@@H]2CC=C[C@@H](C/C=C\C(=O)OC([C@@H](O)/C=C/[C@@H]3CC(C)=CC(=O)O3)C[C@@H]3O[C@H]3[C@@H](O)C1)O2 (stereo not given in full) [FIJIANOLIDE E]	Active	Active	0.7	Active	1.3	–	–	–	–	Activity (MC-38 [33]): 400 Zone units; Activity [34]: 500 Zone units; Activity [35]: 500 Zone units; Activity (L1210 [36]): 350 Zone units; Activity [37]: 400 Zone units; Activity (CCRF-CEM [38]): 550 Zone units
C=C1C[C@H](C)C[C@@H]2CC=C[C@@H](C/C=C\C(=O)O[C@H]3C[C@@H](O[C@H]3/C=C/[C@@H]3C[C@@]4(C)O[C@H]4[C@@H](O)O3)[C@@H](O)[C@@H](O)C1)O2 [FIJIANOLIDE F]	inactive	inactive	> 50	inactive	> 50	–	–	–	–	Activity [39]: 50 Zone units; Activity (MC-38 [40]): 0 Zone units; Activity [41]: 100 Zone units; Activity (L1210 [42]): 150 Zone units
C=C1C[C@H](C)C[C@@H]2CC=C[C@@H](C/C=C\C(=O)O[C@H]([C@@H](O)/C=C/[C@@H]3C[C@@]4(C)O[C@H]4[C@@H](O)O3)C[C@@H]3O[C@H]3[C@@H](O)C1)O2 [FIJIANOLIDE G]	Active	Active	14.1	Active	9.2	150	350	200	200	Activity [43]: 100 Zone units
C=C1C[C@H](C)C[C@@H]2CC=C[C@@H](C/C=C\C(=O)O[C@H]3C[C@@H](O[C@H]3/C=C/[C@@H]3CC(C)=CC(OC)O3)[C@@H](O)[C@@H](O)C1)O2 (stereo not given in full) [FIJIANOLIDE H]	inactive	inactive	> 50	inactive	> 50	–	–	–	–	Activity (MC-38 [33]): 150 Zone units; Activity [34]: 0 Zone units; Activity (L1210 [36]): 0 Zone units; Activity [37]: 0 Zone units
C=C1C[C@H](C)C[C@@H]2CC=C[C@@H](C/C=C\C(=O)O[C@H]3C[C@@H](O[C@H]3/C=C/[C@@H]3CC(C)=CC(O)O3)[C@@H](O)[C@@H](O)C1)O2 (stereo not given in full) [FIJIANOLIDE I]	inactive	inactive	> 50	inactive	> 50	0	50	0	0	–
